# Activity calls are given as the source filed them. The calls are words filed in the database; no cut-off is given here.
# What was measured:
# Autotaxin [1] = biological target: T1, Autotaxin (Homo sapiens, UniProt Q13822); assay: Inhibition of recombinant human C-terminal FLAg-tagged ATX lysophospholipase D activity expressed in baculovirus infected sf9 cells using FRET based FS-3 substrate measured every 2 mins for 1 hr by fluorescence assay
# Autotaxin [2] = biological target: T1, Autotaxin; assay: Inhibition of recombinant human C-terminal FLAg-tagged ATX nucleotide pyrophosphate phosphatase activity expressed in baculovirus infected sf9 cells using pNP-TMP as substrate measured every 2 mins for 1 hr by fluorescence assay
# [3] = biological target: T2, Lysophosphatidic acid receptor 1 (Homo sapiens, UniProt Q92633); assay: Antagonist activity at LPA1 receptor (unknown origin) expressed in rat RH7777 cells assessed as inhibition of LPA-induced intracellular calcium level measured every 3.42 secs for 70 secs by Fura-2-AM dye based fluorescence assay; assay type: functional, cell-based
# T2 sequence (Q92633 whole entry): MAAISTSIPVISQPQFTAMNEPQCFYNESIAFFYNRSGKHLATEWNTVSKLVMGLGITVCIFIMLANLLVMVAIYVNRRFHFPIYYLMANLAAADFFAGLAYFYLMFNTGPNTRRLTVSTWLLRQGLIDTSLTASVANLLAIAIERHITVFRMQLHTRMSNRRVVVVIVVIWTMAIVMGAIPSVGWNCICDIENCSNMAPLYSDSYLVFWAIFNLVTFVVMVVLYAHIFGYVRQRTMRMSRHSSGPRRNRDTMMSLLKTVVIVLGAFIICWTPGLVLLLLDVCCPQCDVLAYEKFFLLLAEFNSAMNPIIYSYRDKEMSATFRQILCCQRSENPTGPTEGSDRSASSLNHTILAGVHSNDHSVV
# [4] = biological target: T3, Lysophosphatidic acid receptor 3 (Homo sapiens) (UniProt Q9UBY5); assay: Antagonist activity at LPA3 receptor (unknown origin) expressed in rat RH7777 cells assessed as inhibition of LPA-induced intracellular calcium level up to 100 uM measured every 3.42 secs for 70 secs by Fura-2-AM dye based fluorescence assay; assay type: functional, cell-based
# T3 sequence (whole entry): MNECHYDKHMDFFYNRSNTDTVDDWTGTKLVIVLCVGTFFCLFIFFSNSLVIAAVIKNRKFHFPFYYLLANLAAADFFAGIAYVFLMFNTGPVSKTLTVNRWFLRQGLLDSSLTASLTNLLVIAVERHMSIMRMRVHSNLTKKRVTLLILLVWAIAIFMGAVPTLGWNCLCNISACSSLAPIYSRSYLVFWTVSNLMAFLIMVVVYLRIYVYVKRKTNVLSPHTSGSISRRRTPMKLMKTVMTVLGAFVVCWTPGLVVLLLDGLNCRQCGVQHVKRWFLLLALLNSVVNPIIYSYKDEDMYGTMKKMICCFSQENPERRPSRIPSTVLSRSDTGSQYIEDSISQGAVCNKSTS
# [5] = biological target: Lysophosphatidic acid receptor 2 (Homo sapiens) (UniProt Q9HBW0); assay: Antagonist activity at LPA2 receptor (unknown origin) expressed in MEF cells assessed as inhibition of LPA-induced intracellular calcium level up to 100 uM measured every 3.42 secs for 70 secs by Fura-2-AM dye based fluorescence assay; assay type: functional, cell-based
# Chain of Lysophosphatidic acid receptor 2 (Homo sapiens) (Q9HBW0 whole entry): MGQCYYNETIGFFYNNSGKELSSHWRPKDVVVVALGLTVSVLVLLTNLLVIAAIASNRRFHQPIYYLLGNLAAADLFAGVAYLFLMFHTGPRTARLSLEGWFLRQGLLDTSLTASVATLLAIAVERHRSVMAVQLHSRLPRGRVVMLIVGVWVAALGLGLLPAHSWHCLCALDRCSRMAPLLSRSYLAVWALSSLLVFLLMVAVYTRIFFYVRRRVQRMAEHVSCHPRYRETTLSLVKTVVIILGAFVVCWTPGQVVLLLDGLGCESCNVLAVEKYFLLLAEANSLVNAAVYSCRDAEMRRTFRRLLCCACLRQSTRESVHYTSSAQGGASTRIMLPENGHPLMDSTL
# [6] = biological target: Lysophosphatidic acid receptor 4 (Homo sapiens) (UniProt Q99677); assay: Antagonist activity at LPA4 receptor (unknown origin) expressed in CHO cells assessed as inhibition of LPA-induced intracellular calcium level up to 100 uM measured every 3.42 secs for 70 secs by Fura-2-AM dye based fluorescence assay; assay type: functional, cell-based
# Chain of Lysophosphatidic acid receptor 4 (Homo sapiens) (Q99677 whole entry): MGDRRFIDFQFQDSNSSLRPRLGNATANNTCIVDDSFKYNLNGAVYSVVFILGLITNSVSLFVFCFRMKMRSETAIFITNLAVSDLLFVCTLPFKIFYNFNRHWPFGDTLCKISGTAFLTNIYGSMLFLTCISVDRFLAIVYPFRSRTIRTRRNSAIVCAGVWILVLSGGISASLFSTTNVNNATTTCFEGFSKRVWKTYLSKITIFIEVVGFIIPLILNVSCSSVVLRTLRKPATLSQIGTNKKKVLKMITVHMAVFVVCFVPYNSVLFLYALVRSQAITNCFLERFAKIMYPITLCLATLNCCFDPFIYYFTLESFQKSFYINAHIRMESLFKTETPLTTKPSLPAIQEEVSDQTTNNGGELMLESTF
# [7] = biological target: Lysophosphatidic acid receptor 5 (Homo sapiens) (UniProt Q9H1C0); assay: Antagonist activity at FLAG-tagged LPA5 receptor (unknown origin) expressed in rat B103 cells assessed as inhibition of LPA-induced intracellular calcium level up to 100 uM measured every 3.42 secs for 70 secs by Fura-2-AM dye based fluorescence assay; assay type: functional, cell-based
# Chain of Lysophosphatidic acid receptor 5 (Homo sapiens) (Q9H1C0 whole entry): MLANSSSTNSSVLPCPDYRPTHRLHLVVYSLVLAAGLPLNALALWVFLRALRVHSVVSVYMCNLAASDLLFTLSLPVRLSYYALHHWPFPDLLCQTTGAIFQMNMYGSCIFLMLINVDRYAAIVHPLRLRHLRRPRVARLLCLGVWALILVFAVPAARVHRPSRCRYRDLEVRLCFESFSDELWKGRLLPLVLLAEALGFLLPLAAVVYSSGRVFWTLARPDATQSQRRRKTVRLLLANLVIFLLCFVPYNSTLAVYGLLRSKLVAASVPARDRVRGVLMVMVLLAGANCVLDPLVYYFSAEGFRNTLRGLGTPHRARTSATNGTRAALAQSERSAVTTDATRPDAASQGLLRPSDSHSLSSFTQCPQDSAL
# [8] = biological target: T4, Glycerophosphocholine cholinephosphodiesterase ENPP6 (Homo sapiens) (UniProt Q6UWR7); assay: Inhibition of ENPP6 (unknown origin) using pNPPC as substrate measured every 2 mins for 1 hr by […]
# T4 sequence (whole entry): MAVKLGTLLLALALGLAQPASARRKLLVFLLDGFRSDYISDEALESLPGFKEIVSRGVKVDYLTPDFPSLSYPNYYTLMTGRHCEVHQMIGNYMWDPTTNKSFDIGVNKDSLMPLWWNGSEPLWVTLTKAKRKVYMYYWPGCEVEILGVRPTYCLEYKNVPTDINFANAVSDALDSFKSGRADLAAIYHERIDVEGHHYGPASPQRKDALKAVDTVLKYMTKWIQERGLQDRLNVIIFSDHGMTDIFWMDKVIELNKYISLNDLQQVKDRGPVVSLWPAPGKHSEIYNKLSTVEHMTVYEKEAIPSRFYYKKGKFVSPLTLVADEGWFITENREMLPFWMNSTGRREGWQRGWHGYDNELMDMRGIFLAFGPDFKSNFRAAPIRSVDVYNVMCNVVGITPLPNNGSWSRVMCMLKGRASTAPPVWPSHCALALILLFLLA
# Procedure, shortened: (§1)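 10 nM ENPP6 or ENPP7, 10 μM pNPPC, compound 0–10 μM, triplicate; ENPP6 buffer 100 mM Tris, 500 mM NaCl, 0.05% Triton pH 9.0; ENPP7 buffer 50 mM Tris, 150 mM NaCl, 10 mM taurocholate pH 8.5; 405 nm absorbance every 2 min for 1 h.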
# [9] = biological target: T5, Ectonucleotide pyrophosphatase/phosphodiesterase family member 7 (Homo sapiens) (UniProt Q6UWV6); assay: Inhibition of ENPP7 (unknown origin) using pNPPC as substrate measured every 2 mins for 1 hr by […]; procedure, shortened: as §1
# T5 sequence (whole entry): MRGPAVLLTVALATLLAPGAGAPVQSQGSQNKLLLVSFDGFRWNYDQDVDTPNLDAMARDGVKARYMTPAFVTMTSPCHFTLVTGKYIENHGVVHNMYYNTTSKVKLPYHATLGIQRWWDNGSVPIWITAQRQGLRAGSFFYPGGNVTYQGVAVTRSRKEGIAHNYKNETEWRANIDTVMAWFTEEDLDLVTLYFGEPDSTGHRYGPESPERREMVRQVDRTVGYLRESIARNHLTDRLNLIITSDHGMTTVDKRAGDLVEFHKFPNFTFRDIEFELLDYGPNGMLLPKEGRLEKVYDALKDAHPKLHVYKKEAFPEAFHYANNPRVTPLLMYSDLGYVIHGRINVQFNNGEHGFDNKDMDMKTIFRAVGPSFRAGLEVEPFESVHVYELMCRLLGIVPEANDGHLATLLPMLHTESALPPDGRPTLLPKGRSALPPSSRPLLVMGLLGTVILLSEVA
# Autotaxin [10] = biological target: T1, Autotaxin; assay: Competitive inhibition of recombinant human C-terminal FLAg-tagged ATX expressed in baculovirus infected sf9 cells using varying levels of FRET based FS-3 substrate at 0.5 to 2 times IC50 measured every 2 mins for 1 hr by Michaelis-Menten plot analysis
# [11] = biological target: T2, Lysophosphatidic acid receptor 1; assay: Agonist activity at LPA1 receptor (unknown origin) expressed in rat RH7777 cells assessed as increase in intracellular calcium level up to 10 uM measured every 3.42 secs for 70 secs by Fura-2-AM dye based fluorescence assay; assay type: functional, cell-based
# [12] = biological target: T3, Lysophosphatidic acid receptor 3 (Homo sapiens); assay: Agonist activity at LPA3 receptor (unknown origin) expressed in rat RH7777 cells assessed as increase in intracellular calcium level up to 10 uM measured every 3.42 secs for 70 secs by Fura-2-AM dye based fluorescence assay; assay type: functional, cell-based
# [13] = biological target: Lysophosphatidic acid receptor 2 (Homo sapiens) (UniProt Q9HBW0); assay: Agonist activity at LPA2 receptor (unknown origin) expressed in MEF cells assessed as increase in intracellular calcium level up to 10 uM measured every 3.42 secs for 70 secs by Fura-2-AM dye based fluorescence assay; assay type: functional, cell-based
# [14] = biological target: Lysophosphatidic acid receptor 4 (Homo sapiens) (UniProt Q99677); assay: Agonist activity at LPA4 receptor (unknown origin) expressed in CHO cells assessed as increase in intracellular calcium level up to 10 uM measured every 3.42 secs for 70 secs by Fura-2-AM dye based fluorescence assay; assay type: functional, cell-based
# [15] = biological target: Lysophosphatidic acid receptor 5 (Homo sapiens) (UniProt Q9H1C0); assay: Agonist activity at FLAG-tagged LPA5 receptor (unknown origin) expressed in rat B103 cells assessed as increase in intracellular calcium level up to 10 uM measured every 3.42 secs for 70 secs by Fura-2-AM dye based fluorescence assay; assay type: functional, cell-based
# [16] = biological target: T2, Lysophosphatidic acid receptor 1; assay: Antagonist activity at LPA1 receptor (unknown origin) expressed in rat RH7777 cells assessed as inhibition of LPA-induced intracellular calcium level up to 100 uM measured every 3.42 secs for 70 secs by Fura-2-AM dye based fluorescence assay relative to LPA; assay type: functional, cell-based
# Autotaxin [17] = biological target: T1, Autotaxin; assay: Inhibition of ATX (unknown origin) expressed in human A2058 cells assessed as inhibition of LPC-induced cell invasion after 20 hrs by calcein-AM dye based matrigel-mediated Boyden chamber assay
# B16-F10 = assay: Antitumor activity against mouse B16F10 cells implanted in C57BL/6 mouse assessed as reduction in metastatic tumor nodules on lungs at 1 mg/kg, ip administered daily up to 10 days measured on day 21; assay type: functional, organism-based
# Procedure, shortened: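 C57BL/6 mice, 8–12 weeks, given 1 × 10^5 B16F10 cells by tail vein; 1 mg/kg i.p. daily from day 0 (before inoculation) to day 10, vehicle PBS with 1% DMSO and 50 μM charcoal-stripped mouse serum albumin; sacrifice day 21, lung nodules counted; one-way ANOVA with Bonferroni.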
# 4T1 [18] = assay: Growth inhibition of mouse 4T1 cells up to 10 uM after 48 hrs by CellTiter blue assay; assay type: cell-based; conditions: 4t1, 48 h
# Autotaxin (Mus musculus) = Autotaxin (Mus musculus) (UniProt Q9R1E6); assay: Inhibition of ATX in paclitaxel-resistant mouse 4T1 cells assessed as potentiation of paclitaxel-induced antiproliferative activity by measuring reduction in cell viability at 5 uM measured after 3 days by CellTiter blue assay
# Procedure, shortened: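 Paclitaxel-resistant 4T1-TaxR (stepwise PT 40, 100, 200 nM) grown as mammospheres, 3.5 × 10^3 cells/well in serum-free RPMI with N-2, 20 ng/mL FGF and EGF, 4 days; spheres treated 3 days with 100 nM PT with or without inhibitor at 5 μM; CellTiter Blue; quadruplicate, three experiments.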
# Autotaxin [19] = biological target: T1, Autotaxin; assay: Inhibition of ATX (unknown origin) expressed in human A2058 cells assessed as inhibition of LPC-induced cell invasion at 10 uM after 20 hrs by calcein-AM dye based matrigel-mediated Boyden chamber assay
# [20] = Stability in mouse 4T1 cells assessed as parent compound remaining at 10 uM after 16 hrs by LC-MS/MS method; assay type: ADME, cell-based; conditions: read-out: Stability
# Procedure, shortened: (§2)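 4T1 cells (1 × 10^4/well) attached overnight, then 10 μM compound in DMEM with 1% charcoal-stripped FBS (0.1% DMSO final); quadruplicate samples at 0, 16, 40 h, centrifuged, diethyl ether extracted twice, LC-MS/MS peak areas normalized to 0 h.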
# [21] = Stability in mouse 4T1 cells assessed as parent compound remaining at 10 uM after 40 hrs by LC-MS/MS method; assay type: ADME, cell-based; conditions: read-out: Stability; procedure, shortened: as §2
# 4T1 [22] = assay: Growth inhibition of mouse 4T1 cells at 3 uM after 48 hrs by CellTiter blue assay; assay type: cell-based; conditions: 4t1, 48 h
SMILES,IC50 (Autotaxin [1]),inhibition (Autotaxin [2]),inhibition [4],inhibition [5],inhibition [6],inhibition [7],inhibition [8],inhibition [9],inhibition (Autotaxin [10]),Activity [11],Activity [12],Activity [13],Activity [14],Activity [15],Emax [16],IC50 ([3]; read-out: IC50),inhibition (Autotaxin [17]),inhibition (Autotaxin [19]),Activity (4T1 [18]),other results
O=C(Nc1cc(F)c(F)c(F)c1Br)c1cc(S(=O)(=O)N2CCOCC2)c(Cl)cc1Cl,0.018 µM,inactive,inactive,inactive,inactive,inactive,inactive,inactive,,,,,,,,,,,,IC50 [3]: Not Active
CN(C(=O)c1cc(S(=O)(=O)N2CCOCC2)c(Cl)cc1Cl)c1cccc(F)c1,> 1 µM,inactive,,,,,inactive,inactive,,,,,,,,,,,,
O=S(=O)(Nc1cc(F)c(F)c(F)c1)c1cc(S(=O)(=O)N2CCOCC2)c(Cl)cc1Cl,> 1 µM,inactive,,,,,inactive,inactive,,,,,,,,,,,,
CCCCCCCCCCCCCCCc1ccc(CP(=O)(O)O)cc1,,,,,,,,,,,,,,,,,,Active,Non-Toxic,Activity (4T1 [22]): Toxic; inhibition (Autotaxin (Mus musculus)): 25 to 30%

# Further lines, with some results ahead:
IC50 (Autotaxin [1]),inhibition (Autotaxin [2]),inhibition [4],inhibition [5],inhibition [6],inhibition [7],inhibition [8],inhibition [9],inhibition (Autotaxin [10]),Activity [11],Activity [12],Activity [13],Activity [14],Activity [15],Emax [16],IC50 ([3]; read-out: IC50),inhibition (Autotaxin [17]),inhibition (Autotaxin [19]),SMILES,Activity (4T1 [18]),other results
,inactive,inactive,inactive,inactive,inactive,inactive,inactive,Active,inactive,inactive,inactive,inactive,inactive,46.1%,14 to 14.5 µM,Dose-dependent effect,Active,O=C(Nc1cc(F)c(F)c(F)c1)c1cc(S(=O)(=O)N2CCOCC2)c(Cl)cc1Cl,Non-Toxic,Activity (B16-F10): Active; inhibition (Autotaxin (Mus musculus)): 25 to 30%
,inactive,inactive,inactive,inactive,inactive,inactive,inactive,Active,inactive,inactive,inactive,inactive,inactive,50%,18 to 18.4 µM,,,O=C(Nc1cc(Cl)c(F)c(Cl)c1)c1cc(S(=O)(=O)N2CCOCC2)c(Cl)cc1Cl,,
,inactive,,,,,inactive,inactive,Active,,,,,,,,Dose-dependent effect,Active,O=C(Nc1ccc(F)c(F)c1)c1cc(S(=O)(=O)N2CCOCC2)c(Cl)cc1Cl,,
,inactive,inactive,inactive,inactive,inactive,inactive,inactive,Active,inactive,inactive,inactive,inactive,inactive,51%,6 to 6.12 µM,Dose-dependent effect,Active,O=C(Nc1cc(F)c(Cl)c(F)c1)c1cc(S(=O)(=O)N2CCOCC2)c(Cl)cc1Cl,Non-Toxic,"remaining at 16 h, 10 µM [20]: 101%; remaining at 40 h, 10 µM [21]: 108%"
> 1 µM,inactive,,,,,inactive,inactive,,,,,,,,,,,COc1cc(Cl)c(C(=O)Nc2cc(F)c(C(=O)O)c(F)c2)cc1S(=O)(=O)N1CCOCC1,,
